From ChEMBL document CHEMBL4831480, “Identification of First-in-Class Inhibitors of Kallikrein-Related Peptidase 6 That Promote Oligodendrocyte Differentiation” (J Med Chem, 2021)

Tests used:
Kallikrein-6 [1] = target: T1, Kallikrein-6 (Homo sapiens, UniProt Q92876); assay: Inhibition of KLK6 (unknown origin) assessed as release of AMC fluorescent product using Boc-QAR-AMC as substrate at 10 uM incubated for 30 mins by microplate reader
Method in brief: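 KLK6 (activated with lysylendopeptidase) at 2 nM was preincubated 15 min at 37 °C with compound (10 μM screen, or a range within 0.1–100 μM) or DMSO <2%. Reaction started with Boc-QAR-AMC 100 μM in 50 mM Tris, 1 M citrate, 0.05% Brij-35, pH 7.4. AMC read at ex 360/em 460 nm for 30 min. % inhibition taken from initial rates versus DMSO; IC50 from curve fit; ≥3 independent experiments in duplicate.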

Kallikrein-6 [2] = target: T1, Kallikrein-6; assay: Inhibition of KLK6 (unknown origin) assessed as release of AMC fluorescent product using Boc-QAR-AMC as substrate incubated for 30 mins by microplate reader

Row | inhibition (Kallikrein-6 [1]) [%] | IC50 (Kallikrein-6 [2]) | SMILES
1 | 14.8 |  | NCc1ccc(NC(=O)c2ccccc2O)cc1
2 |  | Not Active | Cl.NCc1ccc(NC(=O)c2ccc(F)cc2O)cc1
3 | 7.27 |  | Cc1cccc(O)c1C(=O)Nc1ccc(CN)cc1
4 |  | Not Active | Cl.NCc1ccc(NC(=O)c2cc3ccccc3[nH]2)cc1
5 | 19.8 |  | NCc1ccc(NC(=O)c2ccc3ccccc3c2)cc1
6 | 8.86 |  | NCc1ccc(NC(=O)c2ncccc2O)cc1
7 | 47 |  | NCc1ccc(NC(=O)c2ccc(C(F)(F)F)cc2O)cc1
8 |  | Not Active | CC(C)(C)c1ccc(O)c(CNc2ccc(CN)cc2)c1.Cl
9 |  | Not Active | NCc1ccc(NC(=O)c2c[nH]c3ccccc3c2=O)cc1
10 |  | Not Active | Cl.O=C(NC1CCNCC1)c1ccc2ccccc2c1O
11 | 21.8 |  | COc1ccc(O)c(C(=O)Nc2ccc(CN)cc2)c1
12 |  | Not Active | Cl.NCc1ccc(NC(=O)c2c(O)ccc3ccccc23)cc1
13 | 30 |  | NCc1ccc(NC(=O)c2cc(Br)ccc2O)cc1
14 | 26.5 |  | Cc1ccc(O)c(C(=O)Nc2ccc(CN)cc2)c1
15 | 20 |  | Cc1cccc(C(=O)Nc2ccc(CN)cc2)c1O
